Assays:
[1] = test system: U-87 MG; test: Ratio of foretinib IC50 to compound IC50 for human U87MG cells after 72 hrs by MTT assay; type: functional, U-87MG ATCC
[2] = Cytotoxicity against human H460 cells after 72 hrs by MTT assay; settings: NCI-H460, 72 h
[3] = target: Platelet-derived growth factor receptor beta (Homo sapiens, UniProt P09619); test: Inhibition of PDGFRbeta (unknown origin) using poly (Glu, Tyr) 4:1 after 30 mins by HTRF assay
Summary of the method: (§1)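 HTRF assay using purified tyrosine kinase proteins in 50 mM HEPES pH 7.0 with DTT, MgCl2, MnCl2 and 0.1% NaN3. The substrate was poly(Glu,Tyr) 4:1 at 20 µg/mL, and ATP was added as a 10 mM solution. Compounds were diluted in 1% DMSO. Reactions ran 30 min at 25 °C and were stopped with Streptavidin-XL665 and Tk antibody cryptate.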

[4] = target: Vascular endothelial growth factor receptor 2 (Homo sapiens, UniProt P35968); test: Inhibition of VEGFR2 (unknown origin) using poly (Glu, Tyr) 4:1 after 30 mins by HTRF assay; summary of the method: as §1
[5] = target: Mast/stem cell growth factor receptor Kit (Homo sapiens, UniProt P10721); test: Inhibition of c-Kit (unknown origin) using poly (Glu, Tyr) 4:1 after 30 mins by HTRF assay; summary of the method: as §1
[6] = test system: HT-29; test: Cytotoxicity against human HT-29 cells after 72 hrs by MTT assay; settings: HT-29, 72 h
[7] = target: T1, Receptor-type tyrosine-protein kinase FLT3 (Homo sapiens, UniProt P36888); test: Inhibition of Flt-3 (unknown origin) using poly (Glu, Tyr) 4:1 after 30 mins by HTRF assay; summary of the method: as §1
T1 sequence (P36888 whole entry): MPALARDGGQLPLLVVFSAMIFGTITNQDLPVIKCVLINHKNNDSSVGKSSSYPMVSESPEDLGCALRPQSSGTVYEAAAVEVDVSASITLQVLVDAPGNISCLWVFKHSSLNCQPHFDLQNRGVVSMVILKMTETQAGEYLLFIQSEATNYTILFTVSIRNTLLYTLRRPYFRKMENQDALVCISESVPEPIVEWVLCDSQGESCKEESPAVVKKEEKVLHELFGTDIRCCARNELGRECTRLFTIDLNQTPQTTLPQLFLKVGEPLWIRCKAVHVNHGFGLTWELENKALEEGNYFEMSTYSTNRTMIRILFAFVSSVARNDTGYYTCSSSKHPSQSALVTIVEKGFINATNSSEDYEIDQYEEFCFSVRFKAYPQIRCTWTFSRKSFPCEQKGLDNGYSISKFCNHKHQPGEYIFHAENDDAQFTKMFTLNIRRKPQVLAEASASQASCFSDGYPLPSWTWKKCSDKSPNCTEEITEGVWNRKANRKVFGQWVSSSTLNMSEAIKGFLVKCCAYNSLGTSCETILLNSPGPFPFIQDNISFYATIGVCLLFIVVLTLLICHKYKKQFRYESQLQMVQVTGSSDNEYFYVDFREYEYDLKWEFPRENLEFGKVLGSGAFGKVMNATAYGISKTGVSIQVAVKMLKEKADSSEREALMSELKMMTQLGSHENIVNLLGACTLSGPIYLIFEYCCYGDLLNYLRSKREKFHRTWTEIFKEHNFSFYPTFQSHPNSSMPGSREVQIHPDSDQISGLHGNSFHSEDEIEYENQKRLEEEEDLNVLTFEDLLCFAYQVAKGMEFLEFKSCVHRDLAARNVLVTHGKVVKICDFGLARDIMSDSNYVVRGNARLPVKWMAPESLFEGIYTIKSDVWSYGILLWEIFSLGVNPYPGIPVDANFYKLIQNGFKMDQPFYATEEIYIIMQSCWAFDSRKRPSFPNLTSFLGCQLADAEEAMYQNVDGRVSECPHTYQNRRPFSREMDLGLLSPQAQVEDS

[8] = Cytotoxicity against human MKN45 cells after 72 hrs by MTT assay; settings: MKN-45, 72 h
[9] = target: Hepatocyte growth factor receptor (Homo sapiens, UniProt P08581); test: Inhibition of c-Met (unknown origin) using poly (Glu, Tyr) 4:1 after 30 mins by HTRF assay
[10] = target: Epidermal growth factor receptor (Homo sapiens, UniProt P00533); test: Inhibition of EGFR (unknown origin) using poly (Glu, Tyr) 4:1 after 30 mins by HTRF assay; summary of the method: as §1
[11] = test system: HT-29; test: Ratio of foretinib IC50 to compound IC50 for human HT-29 cells after 72 hrs by MTT assay; type: functional
[12] = test system: A549; test: Cytotoxicity against human A549 cells after 72 hrs by MTT assay; type: functional, cell-based; settings: A549, 72 h
Summary of the method: (§2)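 Cells were grown in MEM with 10% FBS and seeded at about 4×10^3 cells per well, then held 24 h at 37 °C in 5% CO2. Compounds were added and the cells cultured 72 h. MTT was added to 5 µg/mL final for 4 h at 37 °C, and the formazan was dissolved in DMSO. IC50 is the mean of three determinations.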

[13] = test system: A549; test: Ratio of foretinib IC50 to compound IC50 for human A549 cells after 72 hrs by MTT assay; type: functional
[14] = Ratio of foretinib IC50 to compound IC50 for human H460 cells after 72 hrs by MTT assay; type: functional
[15] = Cytotoxicity against human U87MG cells after 72 hrs by MTT assay; type: functional, cell-based, U-87MG ATCC; settings: U-87 MG; summary of the method: as §2

## COc1cc2c(Oc3ccc(N/C=C4\C(=O)NC(=O)N(c5ccc(C)cc5)C4=O)cc3F)ccnc2cc1OCCCN1CCCC1
[1]
  Ratio IC50: 1.7
[2]
  IC50: 51 nM
[3]
  IC50: 531 nM
[4]
  IC50: 384 nM
[5]
  IC50: 652 nM
[6]
  IC50: 130 nM
[7]
  IC50: 496 nM
[8]
  IC50: 57 nM
[9]
  IC50: 1.15 nM
[10]
  IC50: > 100000 nM
[11]
  Ratio IC50: 1.2
[12]
  IC50: 72 nM
[13]
  Ratio IC50: 1.8
[14]
  Ratio IC50: 3.7
[15]
  IC50: 640 nM

— ChEMBL document CHEMBL3112515, “Discovery of novel 6,7-disubstituted-4-phenoxyquinoline derivatives bearing 5-(aminomethylene)pyrimidine-2,4,6-trione moiety as c-Met kinase inhibitors” (Bioorg Med Chem, 2014)
